In the M2OR odorant receptor database:

Key:
Conditions in all cases: stereoisomer not certain
OR13A1 (Homo sapiens) = OR13A1 (Homo sapiens) (UniProt Q8NGR1)
In short: (§1)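 Assay methods differ from source to source, frequently being transient luciferase assays in mammalian cell lines. For each receptor–molecule pair, the label responsive (active) applies when the original authors judged the measured signal statistically different from baseline, and non-responsive (inactive) applies otherwise.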

OR13C2 (Homo sapiens) = OR13C2 (Homo sapiens) (UniProt Q8NGS9)
OR13C2 (Homo sapiens), sequence (Q8NGS9 whole entry): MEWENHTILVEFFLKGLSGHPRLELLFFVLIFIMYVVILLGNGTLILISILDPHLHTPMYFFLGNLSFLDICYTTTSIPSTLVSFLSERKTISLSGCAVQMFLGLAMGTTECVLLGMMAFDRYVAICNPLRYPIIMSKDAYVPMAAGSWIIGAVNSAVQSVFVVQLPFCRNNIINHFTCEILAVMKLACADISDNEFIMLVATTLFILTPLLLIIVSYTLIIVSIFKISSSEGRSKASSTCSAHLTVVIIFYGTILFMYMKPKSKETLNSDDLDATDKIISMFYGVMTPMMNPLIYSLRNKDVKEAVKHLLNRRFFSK
In short: as §1

OR13C3 (Homo sapiens) = OR13C3 (Homo sapiens) (UniProt Q8NGS6)
OR13C3 (Homo sapiens), sequence (Q8NGS6 whole entry): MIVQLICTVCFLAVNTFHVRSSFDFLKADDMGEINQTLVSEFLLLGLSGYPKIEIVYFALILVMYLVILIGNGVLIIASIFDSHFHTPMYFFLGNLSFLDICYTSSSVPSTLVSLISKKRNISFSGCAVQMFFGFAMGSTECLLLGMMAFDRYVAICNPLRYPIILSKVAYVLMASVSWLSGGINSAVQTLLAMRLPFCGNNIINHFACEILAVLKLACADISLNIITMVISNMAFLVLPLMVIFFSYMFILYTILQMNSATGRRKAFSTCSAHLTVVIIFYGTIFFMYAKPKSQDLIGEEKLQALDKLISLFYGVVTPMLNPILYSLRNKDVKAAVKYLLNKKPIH
In short: as §1

OR13C4 (Homo sapiens) = OR13C4 (Homo sapiens) (UniProt Q8NGS5)
OR13C4 (Homo sapiens), sequence (Q8NGS5 whole entry): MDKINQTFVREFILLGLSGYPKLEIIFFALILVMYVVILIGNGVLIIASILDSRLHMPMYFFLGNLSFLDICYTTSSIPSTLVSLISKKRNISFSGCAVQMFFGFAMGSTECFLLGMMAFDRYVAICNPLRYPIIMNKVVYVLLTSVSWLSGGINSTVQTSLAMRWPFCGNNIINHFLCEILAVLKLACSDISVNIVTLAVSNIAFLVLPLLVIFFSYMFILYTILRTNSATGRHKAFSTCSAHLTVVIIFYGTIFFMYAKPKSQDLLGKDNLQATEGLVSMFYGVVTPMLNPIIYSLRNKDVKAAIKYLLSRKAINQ
In short: as §1

OR13C5 (Homo sapiens) = OR13C5 (Homo sapiens) (UniProt Q8NGS8)
OR13C5 (Homo sapiens), sequence (Q8NGS8 whole entry): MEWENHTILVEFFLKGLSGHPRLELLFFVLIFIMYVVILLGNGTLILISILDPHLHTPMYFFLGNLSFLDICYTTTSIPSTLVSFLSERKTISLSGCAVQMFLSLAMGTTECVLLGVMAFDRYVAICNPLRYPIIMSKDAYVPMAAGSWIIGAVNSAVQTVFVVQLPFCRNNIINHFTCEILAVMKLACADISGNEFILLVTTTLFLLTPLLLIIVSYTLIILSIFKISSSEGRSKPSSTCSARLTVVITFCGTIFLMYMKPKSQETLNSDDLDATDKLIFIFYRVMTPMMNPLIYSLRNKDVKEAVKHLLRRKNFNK
In short: as §1

OR13C7 (Homo sapiens) = OR13C7 (Homo sapiens) (UniProt P0DN81)
OR13C7 (Homo sapiens), sequence (P0DN81 whole entry): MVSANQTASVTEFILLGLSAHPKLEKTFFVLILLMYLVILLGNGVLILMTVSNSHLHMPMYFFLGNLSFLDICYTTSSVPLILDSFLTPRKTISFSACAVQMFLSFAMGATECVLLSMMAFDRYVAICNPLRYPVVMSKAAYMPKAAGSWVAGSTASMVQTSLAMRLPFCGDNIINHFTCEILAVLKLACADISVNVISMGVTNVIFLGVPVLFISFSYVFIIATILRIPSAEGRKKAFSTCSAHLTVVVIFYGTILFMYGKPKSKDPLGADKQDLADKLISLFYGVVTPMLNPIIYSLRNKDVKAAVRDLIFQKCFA
In short: as §1

OR13C8 (Homo sapiens) = OR13C8 (Homo sapiens) (UniProt Q8NGS7)
OR13C8 (Homo sapiens), sequence (Q8NGS7 whole entry): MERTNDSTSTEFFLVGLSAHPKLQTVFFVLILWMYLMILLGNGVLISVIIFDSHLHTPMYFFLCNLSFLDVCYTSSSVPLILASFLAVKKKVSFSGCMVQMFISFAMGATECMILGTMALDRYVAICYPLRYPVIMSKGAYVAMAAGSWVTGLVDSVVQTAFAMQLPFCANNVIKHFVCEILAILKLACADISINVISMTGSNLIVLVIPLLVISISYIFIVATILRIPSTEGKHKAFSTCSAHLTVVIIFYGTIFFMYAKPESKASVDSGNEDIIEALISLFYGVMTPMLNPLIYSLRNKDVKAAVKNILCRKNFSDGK
In short: as §1

OR13C9 (Homo sapiens) = OR13C9 (Homo sapiens) (UniProt Q8NGT0)
OR13C9 (Homo sapiens), sequence (Q8NGT0 whole entry): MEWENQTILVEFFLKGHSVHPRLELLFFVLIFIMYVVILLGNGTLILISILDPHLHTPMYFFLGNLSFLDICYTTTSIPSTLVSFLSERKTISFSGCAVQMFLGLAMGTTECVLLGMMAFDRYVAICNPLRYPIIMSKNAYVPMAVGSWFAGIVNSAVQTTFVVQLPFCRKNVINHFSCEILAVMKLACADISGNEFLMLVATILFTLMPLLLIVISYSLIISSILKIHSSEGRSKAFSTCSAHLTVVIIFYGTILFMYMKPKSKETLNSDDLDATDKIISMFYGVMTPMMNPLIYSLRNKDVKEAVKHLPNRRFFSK
In short: as §1

OR13D1 (Homo sapiens) = OR13D1 (Homo sapiens) (UniProt Q8NGV5)
OR13D1 (Homo sapiens), sequence (Q8NGV5 whole entry): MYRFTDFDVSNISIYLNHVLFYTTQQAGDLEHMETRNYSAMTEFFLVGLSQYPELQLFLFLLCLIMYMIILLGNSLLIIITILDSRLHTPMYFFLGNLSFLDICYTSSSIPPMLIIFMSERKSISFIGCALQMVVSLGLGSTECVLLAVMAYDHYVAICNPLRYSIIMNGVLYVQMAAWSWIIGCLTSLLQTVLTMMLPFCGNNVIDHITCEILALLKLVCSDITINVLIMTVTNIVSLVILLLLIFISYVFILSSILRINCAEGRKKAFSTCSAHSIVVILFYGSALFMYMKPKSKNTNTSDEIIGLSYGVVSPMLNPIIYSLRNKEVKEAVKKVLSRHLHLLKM
In short: as §1

OR13F1 (Homo sapiens) = OR13F1 (Homo sapiens) (UniProt Q8NGS4)
OR13F1 (Homo sapiens), sequence (Q8NGS4 whole entry): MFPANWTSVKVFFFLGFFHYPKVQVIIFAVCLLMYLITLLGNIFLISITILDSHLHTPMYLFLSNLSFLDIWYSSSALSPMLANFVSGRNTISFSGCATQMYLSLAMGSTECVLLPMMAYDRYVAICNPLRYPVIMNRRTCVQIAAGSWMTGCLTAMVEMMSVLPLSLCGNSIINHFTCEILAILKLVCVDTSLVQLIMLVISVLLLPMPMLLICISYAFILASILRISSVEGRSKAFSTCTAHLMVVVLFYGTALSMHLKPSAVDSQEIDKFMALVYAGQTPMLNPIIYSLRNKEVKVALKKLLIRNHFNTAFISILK
In short: as §1

Measured: odorant receptor agonist call

OR13A1 (Homo sapiens), sequence (Q8NGR1 whole entry): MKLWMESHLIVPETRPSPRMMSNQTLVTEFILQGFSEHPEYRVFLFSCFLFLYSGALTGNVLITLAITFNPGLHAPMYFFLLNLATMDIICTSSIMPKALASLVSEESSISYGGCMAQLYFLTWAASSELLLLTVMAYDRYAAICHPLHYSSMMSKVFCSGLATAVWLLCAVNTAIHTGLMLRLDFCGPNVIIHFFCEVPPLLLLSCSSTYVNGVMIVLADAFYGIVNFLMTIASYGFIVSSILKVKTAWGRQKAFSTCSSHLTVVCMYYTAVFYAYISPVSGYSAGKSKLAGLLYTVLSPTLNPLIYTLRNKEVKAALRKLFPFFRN

Cc1c([N+](=O)[O-])c(C)c([N+](=O)[O-])c(C(C)(C)C)c1[N+](=O)[O-]
inactive: all assays above

C=CCOC(=O)Cc1ccccc1
not listed: OR13C7 (Homo sapiens)
inactive: all other assays above
